The results in this text go back to PubChem BioAssay AID624095 (The Scripps Research Institute Molecular Screening Center, 2012).

Structures are written as SMILES. The source made the active and inactive calls.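 The calls were made as follows: active = MIC at a fourfold reduction of 10 µM or lower; inactive = MIC at a fourfold reduction above 10 µM.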

The term MIC denotes the lowest concentration found to suppress growth.

Tested on in one assay: not listed separately
The assay can be described thus: imipenem potentiation in IMP-1 P. aeruginosa isolate, late-stage follow-up, VIM-2 MBL inhibitor project, strain KN20, clinical isolate, powder samples (AID 624095). The conditions noted are these: IMP-1 P. aeruginosa KN20 growth with imipenem, OD600; measured here: max imipenem fold potentiation; stronger effect = higher value. The method, boiled down: (§1)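 Test system: log-phase bacterial cells in broth / Buffer or medium: Mueller-Hinton broth with adjusted cations (CAMHB) / Reagent: imipenem in two-fold serial dilutions, orthogonal to compound / Compound: checkerboard two-fold serial dilutions, compound across rows / Incubation: bacterial incubation of at least 18 h, 37 °C, aerobic / Detection: turbidity measured by optical absorbance / Read-out: MIC per CLSI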
As to `CN1CCN(NC(=O)CN2C(=O)/C(=C/c3c(Cl)ccc(Cl)c3Cl)SC2=S)CC1`, the fold potentiation was found to be 2.

With `CN1CCN(NC(=O)CN2C(=O)/C(=C/c3c(Cl)ccc(C(F)(F)F)c3Cl)SC2=S)CC1`, the fold potentiation was determined as 2.

Regarding `CN1CCN(NC(=O)CN2C(=O)/C(=C/c3c(F)cccc3Cl)SC2=S)CC1`, the fold potentiation was 2.

The next assay has as its system IMP-1 P. aeruginosa KN20 growth with imipenem, OD600. The description is as above.
Conditions: not given
The method, boiled down: as §1
As to `O=C(O)CN1C(=O)/C(=C/c2c(F)cccc2C(F)(F)F)SC1=S`, the MIC is > 50 µM (inactive).

Turning to `O=C(CN1C(=O)/C(=C/c2c(Cl)cccc2Cl)SC1=S)NN1CCN(C(=O)c2ccccc2)CC1`, the MIC was > 50 µM (inactive).

With `CN1CCN(C(=O)CN2C(=O)/C(=C/c3c(Cl)ccc(Cl)c3Cl)SC2=S)CC1`, the MIC is > 50 µM (inactive).

For `CC(=O)N1CCN(NC(=O)CN2C(=O)/C(=C/c3c(Cl)cccc3Cl)SC2=S)CC1`, the MIC is > 50 µM (inactive).

Consider `O=C(CN1C(=O)/C(=C/c2c(Cl)cccc2Cl)SC1=S)NN1CCCCC1`, for which the MIC is > 100 µM (inactive).

Turning to `CC(C)(C)OC(=O)N1CCN(NC(=O)CN2C(=O)/C(=C/c3c(Cl)ccc(Cl)c3Cl)SC2=S)CC1`, the MIC was > 50 µM (inactive).

In the case of `CN1CCN(NC(=O)CN2C(=O)/C(=C/c3c(Cl)ccc(Cl)c3Cl)SC2=S)CC1`, the MIC was > 50 µM (inactive).

Consider `CN1CCN(NC(=O)CN2C(=O)/C(=C/c3c(Cl)ccc(C(F)(F)F)c3Cl)SC2=S)CC1`, for which the MIC is > 50 µM (inactive).

On to `CN1CCN(NC(=O)CN2C(=O)/C(=C/c3c(Cl)cccc3Cl)SC2=S)CC1`, for which the MIC was > 100 µM (inactive).

Turning to `O=C(CN1C(=O)/C(=C/c2c(Cl)ccc(Cl)c2Cl)SC1=S)NCc1ccccn1`, the MIC is > 50 µM (inactive).

Turning to `O=C(CN1C(=O)/C(=C/c2c(Cl)ccc(Cl)c2Cl)SC1=S)NN1CCCCC1`, the MIC is > 50 µM (inactive).

Take `CN1CCN(NC(=O)CN2C(=O)/C(=C/c3c(C(F)(F)F)ccc(Cl)c3Cl)SC2=S)CC1`: the MIC was > 50 µM (inactive).

Turning to `O=C(CN1C(=O)/C(=C/c2c(Cl)ccc(Cl)c2Cl)SC1=S)NN1CCNCC1`, the MIC is > 50 µM (inactive).

As to `O=C(CN1C(=O)/C(=C/c2c(Cl)cccc2Cl)SC1=S)NN1CCNCC1`, the MIC is > 50 µM (inactive).

As to `CC(C)(C)OC(=O)N1CCN(NC(=O)CN2C(=O)/C(=C/c3c(Cl)cccc3Cl)SC2=S)CC1`, the MIC was > 100 µM (inactive).

As to `O=C(CN1C(=O)/C(=C/c2c(Cl)cccc2Cl)SC1=S)NCc1ccccn1`, the MIC was > 100 µM (inactive).

On to `CC(C)N1CCN(NC(=O)CN2C(=O)/C(=C/c3c(Cl)cccc3Cl)SC2=S)CC1`, for which the MIC is > 50 µM (inactive).

`O=C(CN1C(=O)/C(=C/c2c(Cl)cccc2Cl)SC1=S)NN1CCN(Cc2ccccc2)CC1`: the MIC is > 50 µM (inactive).

For `CN1CCN(NC(=O)CN2C(=O)/C(=C/c3c(F)cccc3Cl)SC2=S)CC1`, the MIC was > 50 µM (inactive).

`CCN(CC)OC(=O)CN1C(=O)/C(=C/c2c(Cl)cccc2Cl)SC1=S`: the MIC is > 100 µM (inactive).

Take `CN1CCN(NC(=O)CN2C(=O)/C(=C/c3c(F)cccc3C(F)(F)F)SC2=S)CC1`: the MIC is > 50 µM (inactive).

Consider `O=C(O)CN1C(=O)/C(=C/c2c(Cl)cccc2Cl)SC1=S`, for which the MIC is > 100 µM (inactive).
